Tests used:
Peregrin (Homo sapiens) = target: T1, Peregrin (Homo sapiens) (UniProt P55201)
T1 sequence (whole entry): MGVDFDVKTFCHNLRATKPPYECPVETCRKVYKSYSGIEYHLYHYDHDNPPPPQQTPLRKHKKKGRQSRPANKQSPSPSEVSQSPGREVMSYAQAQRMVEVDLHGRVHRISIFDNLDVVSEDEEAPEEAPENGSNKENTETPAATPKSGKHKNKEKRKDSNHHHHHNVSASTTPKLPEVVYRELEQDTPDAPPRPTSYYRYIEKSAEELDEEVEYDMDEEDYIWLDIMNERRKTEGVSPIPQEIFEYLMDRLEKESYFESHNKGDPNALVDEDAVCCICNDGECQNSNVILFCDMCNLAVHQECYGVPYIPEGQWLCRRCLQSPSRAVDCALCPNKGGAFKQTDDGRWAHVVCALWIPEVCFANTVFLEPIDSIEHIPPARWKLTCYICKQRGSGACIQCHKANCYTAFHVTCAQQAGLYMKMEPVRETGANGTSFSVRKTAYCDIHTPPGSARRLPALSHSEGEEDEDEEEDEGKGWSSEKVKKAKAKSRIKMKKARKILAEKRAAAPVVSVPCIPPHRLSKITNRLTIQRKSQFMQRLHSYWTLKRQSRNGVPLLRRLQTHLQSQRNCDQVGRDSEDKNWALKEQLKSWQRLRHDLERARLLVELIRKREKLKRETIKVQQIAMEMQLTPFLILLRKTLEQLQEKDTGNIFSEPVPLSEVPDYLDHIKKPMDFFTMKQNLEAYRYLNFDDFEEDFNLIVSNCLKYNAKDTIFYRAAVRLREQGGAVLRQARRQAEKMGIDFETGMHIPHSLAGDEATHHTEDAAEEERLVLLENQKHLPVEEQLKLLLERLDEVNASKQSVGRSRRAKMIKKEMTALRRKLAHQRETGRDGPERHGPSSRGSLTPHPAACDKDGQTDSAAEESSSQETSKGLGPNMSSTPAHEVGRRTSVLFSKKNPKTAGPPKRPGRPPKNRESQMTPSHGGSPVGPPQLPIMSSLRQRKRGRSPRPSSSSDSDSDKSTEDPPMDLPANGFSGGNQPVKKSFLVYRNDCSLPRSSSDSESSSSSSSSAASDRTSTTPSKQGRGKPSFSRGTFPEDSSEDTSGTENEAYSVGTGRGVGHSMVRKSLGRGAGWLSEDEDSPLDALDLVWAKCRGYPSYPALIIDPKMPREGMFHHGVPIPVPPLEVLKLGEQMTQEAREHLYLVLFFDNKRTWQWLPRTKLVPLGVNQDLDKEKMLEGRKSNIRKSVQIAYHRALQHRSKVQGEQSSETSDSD

[1] = target: T2, ATPase family AAA domain-containing protein 2 (Homo sapiens, UniProt Q6PL18); assay: Inhibition of human ATAD2A expressed in Escherichia coli BL21 after 1 hr by BROMOscan assay
T2 sequence (Q6PL18 whole entry): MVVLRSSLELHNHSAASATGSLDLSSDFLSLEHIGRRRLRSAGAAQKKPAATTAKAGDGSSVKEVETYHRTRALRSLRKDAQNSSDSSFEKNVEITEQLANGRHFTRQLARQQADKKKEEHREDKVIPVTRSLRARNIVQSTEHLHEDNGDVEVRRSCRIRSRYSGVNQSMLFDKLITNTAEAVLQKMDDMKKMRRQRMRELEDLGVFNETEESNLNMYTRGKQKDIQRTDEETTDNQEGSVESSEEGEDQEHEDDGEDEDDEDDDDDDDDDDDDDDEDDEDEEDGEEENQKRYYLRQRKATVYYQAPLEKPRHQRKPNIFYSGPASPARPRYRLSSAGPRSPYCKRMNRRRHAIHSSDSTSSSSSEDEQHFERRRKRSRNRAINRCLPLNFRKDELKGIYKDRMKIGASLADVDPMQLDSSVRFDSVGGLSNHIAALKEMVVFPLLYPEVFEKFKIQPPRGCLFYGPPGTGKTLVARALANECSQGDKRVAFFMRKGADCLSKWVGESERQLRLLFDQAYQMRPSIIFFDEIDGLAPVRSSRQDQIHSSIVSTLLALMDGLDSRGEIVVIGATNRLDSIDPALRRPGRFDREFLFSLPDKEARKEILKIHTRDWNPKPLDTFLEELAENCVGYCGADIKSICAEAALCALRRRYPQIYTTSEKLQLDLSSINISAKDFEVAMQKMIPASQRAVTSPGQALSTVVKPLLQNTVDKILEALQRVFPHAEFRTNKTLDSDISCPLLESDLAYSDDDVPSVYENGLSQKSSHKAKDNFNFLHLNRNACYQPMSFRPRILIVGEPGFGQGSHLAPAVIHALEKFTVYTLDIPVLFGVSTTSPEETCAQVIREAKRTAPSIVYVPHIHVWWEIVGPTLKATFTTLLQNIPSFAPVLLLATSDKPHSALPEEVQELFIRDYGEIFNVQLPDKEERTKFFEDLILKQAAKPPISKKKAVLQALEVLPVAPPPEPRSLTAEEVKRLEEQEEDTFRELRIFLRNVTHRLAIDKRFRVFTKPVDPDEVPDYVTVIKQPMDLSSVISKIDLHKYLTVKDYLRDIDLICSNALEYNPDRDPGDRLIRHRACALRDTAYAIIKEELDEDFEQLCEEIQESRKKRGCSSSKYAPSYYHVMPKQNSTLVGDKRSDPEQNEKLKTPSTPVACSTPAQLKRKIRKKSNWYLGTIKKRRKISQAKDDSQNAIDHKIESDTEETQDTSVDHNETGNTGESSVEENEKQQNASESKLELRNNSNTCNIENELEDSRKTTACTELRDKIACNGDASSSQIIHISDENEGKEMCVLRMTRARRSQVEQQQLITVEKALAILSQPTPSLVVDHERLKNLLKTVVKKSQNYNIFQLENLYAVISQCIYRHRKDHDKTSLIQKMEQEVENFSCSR

[2] = target: ATPase family AAA domain-containing protein 2B (Homo sapiens, UniProt Q9ULI0); assay: Inhibition of human ATAD2B expressed in Escherichia coli BL21 after 1 hr by BROMOscan assay
Peregrin = target: T3, Peregrin (Homo sapiens, UniProt P55201); assay: Inhibition of human His tagged BRPF1 incubated for 30 mins followed by addition of biotinylated peptide and further incubation for 30 mins measured by AlphaScreen assay
T3 sequence (P55201 whole entry): T1 sequence (whole entry)
Outline: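 Independent AlphaScreen biochemical confirmation of BRPF bromodomain inhibition, with BRD9 and BRD4(BD1) as counter-screens. Test compound was serially diluted from a 100 mM DMSO stock.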

[3] = target: Bromodomain-containing protein 4 (Homo sapiens, UniProt O60885); assay: Inhibition of human His tagged BRD4-BD1 incubated for 30 mins followed by addition of biotinylated peptide and further incubation for 30 mins measured by AlphaScreen assay

Chain of ATPase family AAA domain-containing protein 2B (Q9ULI0 whole entry, the tested form may be a part): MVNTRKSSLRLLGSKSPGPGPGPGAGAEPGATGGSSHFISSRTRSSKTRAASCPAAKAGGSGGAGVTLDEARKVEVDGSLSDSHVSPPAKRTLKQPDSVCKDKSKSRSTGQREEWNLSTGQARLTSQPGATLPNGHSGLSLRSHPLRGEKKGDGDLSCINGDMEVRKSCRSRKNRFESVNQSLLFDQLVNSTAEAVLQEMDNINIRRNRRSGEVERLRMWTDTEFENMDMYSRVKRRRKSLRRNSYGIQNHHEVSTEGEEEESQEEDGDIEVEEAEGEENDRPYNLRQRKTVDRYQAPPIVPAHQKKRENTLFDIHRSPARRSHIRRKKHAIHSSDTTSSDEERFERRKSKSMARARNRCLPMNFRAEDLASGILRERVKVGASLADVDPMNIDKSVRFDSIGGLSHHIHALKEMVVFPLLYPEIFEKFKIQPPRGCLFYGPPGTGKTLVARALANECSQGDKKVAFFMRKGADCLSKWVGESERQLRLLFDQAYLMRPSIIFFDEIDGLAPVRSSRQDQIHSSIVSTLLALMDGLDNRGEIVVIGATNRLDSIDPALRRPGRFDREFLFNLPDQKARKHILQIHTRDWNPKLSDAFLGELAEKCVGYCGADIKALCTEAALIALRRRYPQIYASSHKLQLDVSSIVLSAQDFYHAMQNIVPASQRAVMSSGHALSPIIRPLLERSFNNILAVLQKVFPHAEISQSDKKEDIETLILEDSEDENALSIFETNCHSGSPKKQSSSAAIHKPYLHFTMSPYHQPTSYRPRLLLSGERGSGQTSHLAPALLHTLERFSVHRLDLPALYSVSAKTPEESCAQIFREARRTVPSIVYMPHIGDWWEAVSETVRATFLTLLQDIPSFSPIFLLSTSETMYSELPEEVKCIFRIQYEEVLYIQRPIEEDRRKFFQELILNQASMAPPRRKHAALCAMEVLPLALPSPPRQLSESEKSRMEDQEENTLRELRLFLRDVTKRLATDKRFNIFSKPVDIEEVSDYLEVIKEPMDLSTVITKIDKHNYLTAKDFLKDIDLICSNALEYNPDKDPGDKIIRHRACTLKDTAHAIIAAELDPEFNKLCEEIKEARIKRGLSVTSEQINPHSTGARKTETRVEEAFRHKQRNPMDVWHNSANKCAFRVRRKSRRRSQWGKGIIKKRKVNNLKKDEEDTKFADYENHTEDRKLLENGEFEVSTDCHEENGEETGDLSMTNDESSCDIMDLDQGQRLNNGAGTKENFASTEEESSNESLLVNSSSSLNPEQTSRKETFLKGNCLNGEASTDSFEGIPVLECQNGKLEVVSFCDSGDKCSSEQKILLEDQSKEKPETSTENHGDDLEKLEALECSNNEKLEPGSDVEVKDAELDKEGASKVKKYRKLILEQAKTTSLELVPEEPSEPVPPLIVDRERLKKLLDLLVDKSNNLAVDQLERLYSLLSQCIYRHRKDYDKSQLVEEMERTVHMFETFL

SMILES	ΔTm (Peregrin (Homo sapiens)) [°C]	IC50 [1] [µM]	IC50 [2] [µM]	IC50 (Peregrin) [µM]	IC50 [3] [µM]
Cn1c(=O)ccc2cc(NS(=O)(=O)c3ccc(C#N)c(Cl)c3)ccc21	4.3				
CCc1cc2cc(NS(=O)(=O)c3ccc(C#N)cc3)ccc2n(CC)c1=O		> 100	> 100	> 20	> 20
Cc1cc2cc(NS(=O)(=O)c3ccc(C#N)cc3)ccc2n(C)c1=O		> 100	> 100	0.14	> 20
Cc1cc(C#N)ccc1S(=O)(=O)Nc1ccc2c(ccc(=O)n2C)c1	6.5				

From ChEMBL document CHEMBL4052588, “Design of a Biased Potent Small Molecule Inhibitor of the Bromodomain and PHD Finger-Containing (BRPF) Proteins Suitable for Cellular and in Vivo Studies” (J Med Chem, 2017)
